# The list is not random: actives were taken first. Their share in the collection is about 4.1%.
# MEKK3 PB1 HTS – modulators (inhibitors or enhancers) of MEK5 binding to human MEKK3 PB1 domain; bead-based flow cytometry, Alexa488-MEK5 binding to MEKK3; actives lie on both sides; 0 = blocked by unlabeled MEK5, 100 = vehicle; binding response (% of control), % at 10 µM; 1.4% of 290,000 active;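 active means binding response more than 3 SD above or below the average of its plate-row segment, actives on both sides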;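 further: Alexa488 bead fluorescence after subtracting the streptavidin-only scavenger bead signal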
# Target sequence (Q99759 whole entry, looked up, the tested form may be a part): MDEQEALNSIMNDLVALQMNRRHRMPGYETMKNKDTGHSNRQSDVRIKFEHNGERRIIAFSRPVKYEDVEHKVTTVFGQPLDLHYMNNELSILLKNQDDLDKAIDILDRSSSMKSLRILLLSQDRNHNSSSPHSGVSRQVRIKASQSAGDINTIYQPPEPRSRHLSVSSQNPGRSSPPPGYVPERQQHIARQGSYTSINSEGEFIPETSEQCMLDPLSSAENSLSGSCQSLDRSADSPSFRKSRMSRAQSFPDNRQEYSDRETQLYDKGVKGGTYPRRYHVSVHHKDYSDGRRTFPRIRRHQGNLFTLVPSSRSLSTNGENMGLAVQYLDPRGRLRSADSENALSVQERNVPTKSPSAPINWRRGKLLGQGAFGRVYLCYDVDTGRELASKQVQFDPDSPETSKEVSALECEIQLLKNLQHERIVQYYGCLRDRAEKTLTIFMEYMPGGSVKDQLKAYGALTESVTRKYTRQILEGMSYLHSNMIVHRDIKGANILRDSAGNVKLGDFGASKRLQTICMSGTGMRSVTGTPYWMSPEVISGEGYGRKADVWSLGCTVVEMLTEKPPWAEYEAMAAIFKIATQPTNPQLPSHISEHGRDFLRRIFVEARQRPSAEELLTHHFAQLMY
# MEKK2wt PB1 HTS – raises or lowers MEK5 binding to wildtype human MEKK2 PB1 domain; Q9Y2U5; 1.1% of 290,000 active; bead flow cytometry, Alexa488-MEK5 binding to MEKK2 WT; actives lie on both sides; binding response (% of control), % at 10 µM; in the data active means binding response below about 67% or above about 130%
# HCV NS3 hel inh – HCV NS3 helicase inhibition; 0.56% of 290,000 active; inhibition, % at 10.9 µM; AID 1800; NS3 helicase DNA unwinding, Cy5 molecular beacon fluorescence;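 active means inhibition above the mean of all tested compounds plus 3 SD, set per campaign, cut at about 35% in these data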;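 further: 0% = DMSO wells and 100% = thioflavine S control wells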
#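 Test system: hepatitis C virus NS3 helicase domain fragment enzyme. Also added: annealed dual-labelled DNA beacon duplex, ATP-started. Timing: 60 min unwinding reaction at 25 °C after ATP addition. Technique: Cy5 fluorescence. Measure: % inhibition of unwinding.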
# T cruzi inh – T. cruzi replication inhibition | T. cruzi beta-gal in NIH3T3, luminescence, 90 h | inhibition, % (concentration not given with the values) | 1.4% of 300,000 active;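 active means mean inhibition across valid replicates above about 55%, limit read from the data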;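 further: signal also drops with host cell toxicity which is not excluded here; 0% = plate median of DMSO wells and 100% = zero luminescence signal; higher percent means less beta-gal luminescence so fewer parasites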
#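 Read-out: Parasite load inhibition, % | Test system: Mouse NIH/3T3 fibroblasts infected with β-gal-expressing T. cruzi Tulahuen C4 | Amount: 5,000 cells/well | Medium: DMEM, 2% fetal bovine serum | Signal: GalScreen β-gal luminescence, detergent lysis, 60 min | Timing: 3 h attach, ≥90 h co-culture | Also added: Tulahuen C4 trypomastigotes, 5000/well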
# MEKK2mut PB1 HTS – signal of MEK5 binding to mutant human MEKK2 PB1 domain; percent response, % at 10 µM; AID 1530; 0.35% of 290,000 active; bead flow cytometry, Alexa488-MEK5 binding to MEKK2 mutant; in the data active means percent response above about 24%, passing the limit was not always enough
# FID counter – displaces DNA intercalator in HCV helicase counter-screen; inhibition, % at 7.9 µM; DNA fluorescent intercalator displacement, fluorescence; 0.17% of 290,000 active; in the data active means inhibition above about 37%;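 further: 0% = vehicle and 100% = reference compound; higher means more ethidium bromide displaced from hairpin DNA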
# MEKK2wt confirm – raises or lowers MEK5 binding to wildtype human MEKK2, retest | shares compounds with MEKK3 PB1 HTS | bead flow cytometry, Alexa488-MEK5 binding to MEKK2 WT; actives lie on both sides | binding response (% of control), % at 10 µM | 2.4% of 5,900 active; in the data active means binding response below about 16% or above about 210%; inactive means in between
# MEKK2mut-MEK5 – signal of MEK5 binding to mutant human MEKK2, retest; bead flow cytometry, Alexa488-MEK5 binding to MEKK2 mutant; 2% of 5,900 active; percent response, % at 10 µM; shares compounds with MEKK3 PB1 HTS; in the data active means percent response mostly above about 71%, no sharp cut-off; inactive means mostly below about 38%;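 further: higher means compound restores mutant binding toward wildtype level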
# MEKK3 confirm – MEKK3-MEK5 PB1 inhibition, single concentration confirmation; 1.8% of 5,900 active; AID 1894; bead flow cytometry, Alexa488-MEK5 binding to MEKK3; stronger effect = lower value; binding response (% of control), % at 10 µM; shares compounds with MEKK3 PB1 HTS;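 active means binding response below 72% of control, or above a set upper limit, though filed actives all read lower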;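 further: 100% = DMSO only wells and 0% = binding blocked by excess unlabeled MEK5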
# * marks the source's active call; other numbers are inactive results; · = not tested or not shown; [ ] = remark or other dose.
SMILES,MEKK3 PB1 HTS,MEKK2wt PB1 HTS,HCV NS3 hel inh,T cruzi inh,MEKK2mut PB1 HTS,FID counter,MEKK2wt confirm,MEKK2mut-MEK5,MEKK3 confirm
Cc1ccc(C(O)Cn2cc([N+](=O)[O-])nc2C)cc1 (stereo unspecified),94,93,4,-5,-6,0,·,·,·
COc1ccc(S(=O)(=O)N(C)CC(=O)Nc2ccccc2SC)cc1Cl,82*[inhibitor],89,-2,-4,-8,-6,102,3,107
COc1cc(/C=N/N=C(N)N)ccc1OCc1ccccc1Cl,117,229*,-33,55*,35,21,189,41,101
Nc1nc(SCC(=O)Nc2cc(-c3ccccc3)nn2-c2ccccc2)n[nH]1,99,97,3,24,-4,-1,·,·,·
COc1ccc(CNC(=O)C(c2ccco2)N(C(=O)c2ccccn2)c2ccccc2)cc1 (stereo unspecified),59*[inhibitor],55*[inhibitor],2,0,-15,-35,96,-4,98
C[C@@H](CN1C2=NC[C@H](Cc3ccccc3)N2C[C@H]1Cc1ccc(O)cc1)NC(=O)CCC1CCCCC1,109,146*,-58,9,25,8,139,33,110
CCOC(=O)Cc1csc(SCC(=O)N(CC(C)C)c2c(N)n(Cc3ccccc3)c(=O)[nH]c2=O)n1,·,·,·,-13,·,·,·,·,·
CC(C)n1cc(CN2CCC(C(=O)Nc3cccc(-c4cscn4)c3)CC2)cn1,101,123,-10,7,7,14,·,·,·
COc1cc(C(=O)COC(=O)c2cc([N+](=O)[O-])ccc2N2CCOCC2)ccc1OC(F)F,·,·,·,8,·,·,·,·,·
CC(=O)c1cccc(NC(=O)C(C)OC(=O)CCC2CCCCC2)c1 (stereo unspecified),·,·,·,3,·,·,·,·,·
O=C(NCCCn1ccnc1)/C(=C\c1cccs1)NC(=O)c1cccs1,130*,116,-2,-10,0,-1,100,-5,101
N=c1oc2ccc3ccccc3c2cc1-c1nc(-c2ccccc2)cs1,146*,96,11,-19,-1,1,94,-6,94
Cc1onc(-c2ccccc2)c1-c1csc(N/N=C/c2ccccc2)n1,68*[inhibitor],74,-16,8,-17,-18,99,-1,99
Cc1cc(OC(C)C(=O)NCc2ccccn2)c2c(C)c(C)c(=O)oc2c1 (stereo unspecified),88,91,-7,5,-13,-37,·,·,·
O=C(CNc1ccccc1)N/N=C/c1ccc([N+](=O)[O-])cc1,134*,106,5,-11,0,-1,100,3,102
COc1ccc(C(=O)Nc2nc3nccc(-c4ccccc4)n3n2)cc1,180*,108,4,5,1,-12,102,4,103
CCOC(=O)/C=C1\Nc2ccccc2SC1=O,2.0*[inhibitor],2.0*[inhibitor],1,5,-18,-22,103,-4,100
COc1ccccc1NC(=S)N=Nc1c(O)[nH]c2ccc(Br)cc12,93,88,-1,39,-17,2,·,·,·
CN(C)CCNC(=O)c1cc2c(s1)-c1ccc(Cl)cc1SC2,110,181*,-62,40,40*,25,152,27,106
Cc1ccc(N(C(=O)C2CCCC2)C2C=CS(=O)(=O)C2)cc1 (stereo unspecified),90,97,-8,-18,-1,-8,·,·,·
COc1cccc(N2C(=O)Nc3ccccc3C2(O)C(=O)NCc2ccc3c(c2)OCO3)c1 (stereo unspecified),123*,127,9,0,10,-11,105,1,102
CC(C)[C@H](NC(N)=O)C(=O)Nc1ccc(F)c(Cl)c1,96,94,-9,-4,-11,3,·,·,·
COc1cc(NC(=O)COC(=O)CNS(=O)(=O)c2ccc(F)c(F)c2F)cc(OC)c1,101,101,0,-13,-2,-8,·,·,·
CC1=NNC(=O)C1C(c1ccccc1)C1C(=O)NN=C1C (stereo unspecified),129*,113,4,7,1,7,97,-6,101
COc1cccc(NC(=O)C2CCCN2C(=O)Nc2ccccc2F)c1 (stereo unspecified),1.0*[inhibitor],-2.0*[inhibitor],6,-8,-21,4,99,-1,100
SMILES,MEKK3 PB1 HTS,MEKK2wt PB1 HTS,HCV NS3 hel inh,T cruzi inh,MEKK2mut PB1 HTS,FID counter,MEKK2wt confirm,MEKK2mut-MEK5,MEKK3 confirm
Cc1cc(Cl)ccc1NC(=O)CCC(=O)O,135*,108,-13,-2,1,3,103,3,99
CC(C)c1nc(SCC(=O)N2CC(=O)Nc3ccccc32)c2ccccc2n1,126,109,11,6,25,-29,·,·,·
O=C1c2ccccc2C(=O)N1OCCOCCOCCBr,1.0*[inhibitor],-2.0*[inhibitor],1,-2,-26,1,102,2,102
O=S(=O)(/C=C/c1ccccc1)N1CCN(c2ccccc2)CC1,105,105,0,-9,6,-4,·,·,·
O=C(NCC1CCCO1)c1csc2c1CCCCC2 (stereo unspecified),0.0*[inhibitor],-4.0*[inhibitor],4,-12,-39,-10,107,9,106
CC1CCN(CCCNC(=O)c2ccc(CS(=O)(=O)Cc3ccccc3F)o2)CC1,107,104,-3,-6,11,14,·,·,·
COc1ccc(CCn2c(NN=C3CCCCC3)nc3c2c(=O)[nH]c(=O)n3C)cc1,65*[inhibitor],57*[inhibitor],3,0,-9,-11,99,-1,97
CC(C)NS(=O)(=O)c1ccc(CCC(=O)Nc2ccc3c(c2)OCCO3)cc1,164*,114,2,-10,3,-13,101,-2,95
CCCN(CCC)CCCOC(=O)c1ccc(Cl)cc1Cl,110,116,-3,-15,14,6,·,·,·
CN1CCN(NC(=S)NC(C)(C)CC(C)(C)C)CC1,58*[inhibitor],77,-10,37,-4,9,103,3,105
CCOc1ccc(CCNC(=O)c2cc(-c3ccccc3)c(N3CCOCC3)s2)cc1OCC,103,101,-17,26,0,-40,·,·,·
Cc1ccc(CN2C(=O)CCC2C(=O)N2CCN(c3ccccc3)CC2)cc1 (stereo unspecified),4.0*[inhibitor],6.0*[inhibitor],4,-9,-46,-42,108,10,106
COc1ccc([N+](=O)[O-])cc1N(CC(=O)NC1CCCCC1)S(C)(=O)=O,102,108,0,9,3,-2,·,·,·

# From PubChem
